Assay outcomes from PubChem.
aDG glyco act = activators of alpha-DG glycosylation, primary screen, uHTS, Pro5-aDG cells, AlphaScreen; alpha-DG glycosylation AlphaScreen (IIH6); 0% Pro5, 100% B10-LARGE cell signal; activation, % at 10 µM; AID 624168, 2012; actives 0.22% (n = 360,000);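 active = activation of at least 8% versus controls, or a plate z-score of at least 8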;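 note: Pro5 are CHO cells carrying HIG-tagged alpha-DG that lacks glycosylation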
V-ATPase pHluor = regulators of yeast V-ATPase proton pumping, primary screen, pHLuorin cytosolic pH fluorescence; S. cerevisiae; response, % at 10 µM; actives 0.37% (n = 350,000); in the data active = response mostly above about 7.3%, no sharp cut-off; inactive = mostly below about 5.4%; note: actives read high
MPTP inh = mitochondrial permeability transition pore inhibitors, primary screen, biochemical, isolated mouse mitochondria, absorbance; Ca2+ swelling absorbance, 30 min; inhibition, % at 10 µM; actives 1.4% (n = 360,000);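 active = inhibition of 50% or more, scaled per plate between neutral and stimulator controls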;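 note: 0% = DMSO wells given calcium and 100% = 1 mM EGTA wells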
ADAM17 inh = ADAM17 inhibitors, primary screen, biochemical, QFRET. inhibition, % at 6.95 µM. recombinant ADAM17, EDANS/DABCYL FRET peptide cleavage. Disintegrin and metalloproteinase domain-containing protein 17 (Homo sapiens), P78536. actives 0.83% (n = 370,000);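 active = inhibition above the mean of compounds lying between control limits plus 3 SD, set per campaign, cut at about 8.5% in these data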;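 note: 0% = DMSO-only wells as the low control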
Target sequence (P78536 215-824 limits assumed): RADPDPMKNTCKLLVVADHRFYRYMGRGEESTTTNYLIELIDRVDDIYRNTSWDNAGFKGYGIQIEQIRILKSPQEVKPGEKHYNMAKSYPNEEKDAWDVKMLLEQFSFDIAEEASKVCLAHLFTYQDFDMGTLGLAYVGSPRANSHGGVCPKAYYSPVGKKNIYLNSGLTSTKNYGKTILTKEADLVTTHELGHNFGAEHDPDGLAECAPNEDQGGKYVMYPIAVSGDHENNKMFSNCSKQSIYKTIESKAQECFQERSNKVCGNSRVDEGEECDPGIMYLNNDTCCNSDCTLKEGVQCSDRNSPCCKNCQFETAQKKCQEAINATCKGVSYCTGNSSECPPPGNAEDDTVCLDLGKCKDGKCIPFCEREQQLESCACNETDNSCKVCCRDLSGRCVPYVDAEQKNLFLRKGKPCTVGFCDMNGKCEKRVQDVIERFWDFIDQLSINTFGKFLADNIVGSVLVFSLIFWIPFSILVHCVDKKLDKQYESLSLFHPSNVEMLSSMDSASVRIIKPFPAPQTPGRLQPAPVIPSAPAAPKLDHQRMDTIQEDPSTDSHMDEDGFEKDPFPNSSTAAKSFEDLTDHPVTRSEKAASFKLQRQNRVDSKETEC
ADAM10 inh = human ADAM10 inhibitors, primary screen, biochemical, QFRET, HTS; inhibition, % at 7 µM; recombinant ADAM10, EDANS/DABCYL FRET peptide cleavage, 3 h; Disintegrin and metalloproteinase domain-containing protein 10 (Homo sapiens), O14672; actives 0.62% (n = 370,000);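 active = inhibition above a per-campaign cutoff equal to the mean of compounds falling between control-based bounds plus 3 SD, cut at about 20% in these data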;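 note: 0% = DMSO wells while the 100% control is not disclosed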
Lipid droplet = inhibitors of hepatocyte lipid droplet formation, primary screen, imaging, high-throughput imaging, BODIPY stain. inhibition, % at 6.5 µM. AML12 mouse hepatocytes, oleate lipid droplets. actives 0.4% (n = 240,000);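 active = lipid droplet intensity inhibited by at least 50%, with more than 500 cells counted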
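Test system: AML12 hepatocytes (mouse); reagent: oleate loading, 100 µM; dosing: one dose, 6.5 µM compound; incubation: overnight exposure; signal: fluorescence imaging, 20x objective, two fields per well; read-out basis: % inhibition of corrected integrated BODIPY droplet signal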
MPTP counter = fluorescence retest of MPTP screen hits in isolated mitochondria, single concentration; shares compounds with MPTP inh; membrane potential, Rhodamine 123 fluorescence; inhibition, % at 10 µM; actives 78% (n = 5,000); AID 624504, 2012; in the data active = inhibition above about 22%;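 note: 0% = DMSO vehicle and 100% = positive control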
MPTP swell DR = mitochondrial permeability transition pore inhibitors, dose response, biochemical, absorbance, uHTS hits; isolated mitochondria swelling; shares compounds with MPTP inh; actives 58% (n = 780); IC50, µM; in the data active = IC50 below about 20 µM
MPTP counter DR = fluorescent counter-screen in isolated mitochondria, dose response, counter-screen for MPTP inhibitor project, biochemical, fluorescence, uHTS hits | shares compounds with MPTP inh | isolated mitochondria counterscreen, fluorescence read-out | IC50, µM | actives 49% (n = 780); in the data active = IC50 below about 80 µM
An asterisk follows results filed as active; i = inactive; / = no result shown; ! = repeats disagree. Compounds with a hit are over-represented: about 3.1% of the library has one in this group of screens.

SMILES | aDG glyco act | V-ATPase pHluor | MPTP inh | ADAM17 inh | ADAM10 inh | Lipid droplet | MPTP counter | others
CCOC(=O)c1ccc(NC(=S)NCCc2ccccc2F)cc1 | 0.9 | -1.5 | 78.0* | 4.5 | 8.6 | -2.2 | 88.7*
CCOc1ccc(-n2c(COc3ccc(C)cc3)nnc2SCC(=O)c2ccc3ccccc3c2)cc1 | / | / | / | 5.3 | 5.3 | / | /
O=C(Nc1ccc(F)cc1)Nc1ccc(S(=O)(=O)N2CCCC2)cc1 | 0.3 | -2.9 | 83.0* | 3.9 | 7.9 | / | 99.7*
O=C(COc1ccc(Br)cc1)Nc1ccncc1 | 0.1 | 0.3 | 54.7* | 0.5 | -2.5 | 2.4 | 57.6*
O=C(NCCN1CCC(Cc2ccccc2)CC1)C1CCCN(S(=O)(=O)c2ccc(Br)s2)C1 (stereo unspecified) | / | / | / | 4.1 | 9.2 | / | /
CCOC(=O)Cc1nnc2c(Nc3ccccc3F)nc3nonc3n12 | -0.1 | 4.4 | 92.2* | -7.7 | -3.5 | -8.6 | 124.9*
CCOc1ccc(CCNC(=O)COC(=O)c2ccncc2)cc1OCC | 0.6 | 0.8 | -0.3 | -6.6 | -16.2 | / | /
COC(=O)C12C=C3CC(C4CC4)=C3C(=O)N1Cc1[nH]c3ccccc3c1C2 (stereo unspecified) | / | / | / | -18.2 | -66.9 | / | /
O=C(NCc1ccncc1)c1ccc(-c2ccc(F)c(F)c2)c2ccoc12 | 3.4 | / | 91.4* | -5.6 | -13.7 | / | 87.4*
CCCCOc1ccc(S(=O)(=O)NNC(=O)c2cc3ccccc3o2)cc1 | 0.0 | 4.8 | 35.9 | 4.5 | 6.0 | -13.2 | /
CN(NS(=O)(=O)c1ccc(Br)cc1)c1nc(C(F)(F)F)nc2ccccc12 | 0.4 | 0.5 | 73.2* | 1.5 | -5.8 | -4.2 | 86.4*
O=C(CCc1ccccc1)N[C@H]1[C@@H](O)CCC[C@]12C(=O)N(Cc1ccccc1)c1ccccc12 | / | / | / | 1.1 | -1.1 | / | /
CCSc1nnc(NC(=O)NC(C)(C(F)(F)F)C(F)(F)F)s1 | 0.1 | -1.4 | 92.2* | -0.8 | 8.0 | -0.3 | 93.2*
COc1cccc2cc3c(nc12)C[C@@H]1CCCC(=O)N2CCC[C@@]12C3 | / | / | / | -11.7 | -42.6 | / | /
Cc1ccc(-c2nnc3n2N=C(c2ccc4ccccc4c2)CS3)cc1 | / | / | / | -1.0 | -3.4 | / | /
Cn1nnnc1Sc1ncnc2scc(-c3cnc(N)nc3)c12 | / | / | / | -2.3 | 1.1 | / | /
CC(=O)c1ccc(NC(=O)Nc2ccc(S(=O)(=O)N3CCCC3)cc2)cc1 | 0.4 | 0.9 | 80.1* | 6.4 | 10.1 | 4.1 | 93.2*
COC(=O)[C@]12C[C@H](CC(=O)NCc3cccc4ccccc34)C(=O)N(Cc3ccc(Cl)cc3Cl)C1=C[C@H](C(C)(C)C)O[C@@H]2C | / | / | / | -0.9 | -0.4 | / | /
O=C(NCCCN1CCCC1=O)Nc1ccc(F)c(Cl)c1 | 0.1 | 4.7 | 84.2* | 0.8 | 13.3 | / | 92.1*
O=C1C=C(c2c(O)ccc3ccccc23)c2ccccc2C1=O | -0.2 | 4.8 | 64.6* | 4.2 | -0.2 | / | 49.9*
Cc1ccc(C)c(S(=O)(=O)Nc2ccccc2C(=O)Nc2cc(C)on2)c1 | 0.2 | -1.8 | 57.9* | -495.9 | i | / | 69.8*
O=C(CNS(=O)(=O)c1ccc(F)cc1)N1CCN(c2ccccn2)CC1 | / | / | / | -4.2 | -11.3 | / | /
NC(=O)c1ncn([C@@H]2O[C@H](CNCc3ccccc3C#Cc3ccccc3)[C@@H](O)[C@H]2O)n1 | 0.0 | 0.0 | 0.6 | -5.2 | -16.6 | / | /
Cc1nc(N2CCCCC2)c2c(C)c(C(=O)Nc3cccc(C(F)(F)F)c3)sc2n1 | -0.1 | 0.9 | 84.2* | 0.6 | -1.4 | -49.7 | 49.3*
CN1C(=O)c2cc(NC(=O)Cc3cccs3)ccc2OC[C@@H]2O[C@@H](CC(=O)N[C@H]3CCN(Cc4ccccc4)C3)CC[C@@H]21 | / | / | / | -1.1 | 1.1 | / | /
SMILES | aDG glyco act | V-ATPase pHluor | MPTP inh | ADAM17 inh | ADAM10 inh | Lipid droplet | MPTP counter | others
O=C(Nc1ccc2ccccc2c1)c1cccc([N+](=O)[O-])c1 | 0.0 | -0.6 | 1.1 | 2.3 | 3.0 | 0.3 | /
COc1cc(/C=C(\C#N)c2nc3ccccc3[nH]2)cc(Br)c1OCc1ccccc1 | 1.0 | 1.5 | 63.6* | -17.1 | -51.6 | -33.1 | 72.9*
Cc1oc(S(=O)(=O)N2CCCCC2)cc1NC(=O)Nc1ccc(F)cc1 | -0.1 | -2.5 | 77.0* | -1.8 | -3.8 | -10.8 | 86.7*
CC1(C)N=C(N)N=C(N)N1c1ccc(CCCCc2ccccc2)cc1 | -0.3 | 0.9 | 64.3* | 0.6 | 10.1 | / | 60.3*
CCOC(=O)N(C)[C@H]1C[C@H]2c3[nH]c4cccc(-c5cccc(F)c5)c4c3CCN2C(=O)[C@H]1[C@H](C)O | / | / | / | -199.7 | i | / | /
CN1CCN(c2ccc(Cl)cc2NC(=O)c2ccc([N+](=O)[O-])cc2)CC1 | 1.3 | 0.3 | 0.2 | -6.5 | -5.8 | 6.6 | /
CC(=O)c1c(C)[nH]c(C(=O)Nc2cccc(S(=O)(=O)N(C)c3ccccc3)c2)c1C | 0.2 | -2.2 | 68.4* | 7.0 | 11.1 | -5.1 | 78.5*
Nn1c(SCC(=O)Nc2nccs2)nnc1-c1cc(-c2ccccc2)n[nH]1 | / | / | / | 1.4 | 1.2 | / | /
Cc1cc(OCC(=O)Nc2ccncc2)cc(C)c1Cl | 0.6 | -0.9 | 93.5* | 3.3 | 6.7 | 5.5 | 84.0*
COc1ccc(-c2nnc(SCC(=O)Nc3cccc4ccccc34)n2Cc2ccco2)cc1 | / | / | / | 2.2 | 3.3 | / | /
Cc1c(CCOC(=O)CC23CC4CC(CC(C)(C4)C2)C3)sc[n+]1CC(=O)c1ccccc1 | 0.1 | -1.4 | 68.0* | 4.0 | 7.6 | 5.7 | 23.9*
COC(=O)/C(=C\c1ccc(O)cc1)c1nc2ccccc2[nH]1 | -0.1 | 2.4 | 0.3 | -133.4 | -368.4 | 6.1 | /
COc1ccccc1NS(=O)(=O)c1cccc(NC(=O)c2[nH]c(C)c(C(C)=O)c2C)c1 | 0.2 | 8.4 | 65.8* | 0.7 | -3.7 | 12.1 | 63.8*
